# Bioassay records deposited in PubChem by Johns Hopkins Ion Channel Center.
# Most compounds without a hit are left out; they make up all but 3.5% or so of the library.
# MrgX1 antag = human MrgX1 receptor antagonism, primary screen. B-score at 10 µM. 310,000 compounds, 1.3% hits. MRGX1-HEK293 calcium flux, Fluo-4, BAM8-22 antagonism; hits give low values. Q96LB2;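 active = calcium-response B-score plate-corrected more than 3 library SD below zero, starting fluorescence within 5 deviations, no agonist response on first addition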;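 also: peak minus trough fluorescence over baseline after final BAM8-22 challenge near maximal dose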
# Target sequence (Q96LB2 whole entry, looked up): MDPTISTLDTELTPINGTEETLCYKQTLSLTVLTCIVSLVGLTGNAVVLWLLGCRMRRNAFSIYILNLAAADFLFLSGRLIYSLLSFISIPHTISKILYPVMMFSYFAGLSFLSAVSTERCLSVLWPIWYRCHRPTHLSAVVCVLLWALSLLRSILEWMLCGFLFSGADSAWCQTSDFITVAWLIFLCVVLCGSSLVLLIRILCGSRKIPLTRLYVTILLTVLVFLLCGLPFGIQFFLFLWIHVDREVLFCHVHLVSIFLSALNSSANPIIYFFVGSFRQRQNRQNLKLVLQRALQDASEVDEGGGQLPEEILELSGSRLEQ
# RGS4 inh = human RGS4 inhibition. P49798. HEK293 M3R/RGS4 inducible, Fluo-4 calcium flux; hits give high values; triggered by carbachol at its EC20. B-score at 10 µM. 310,000 compounds, 0.45% hits. AID 463165;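 active = B-score, a plate-corrected calcium signal, over three deviations above library mean, with baseline fluorescence within five deviations of library mean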;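 also: RGS4 expression induced by doxycycline in cells with stable M3 receptor; B-score is computed from the integrated fluorescence ratio over baseline after carbachol; higher B-score means a larger calcium signal and so more RGS4 inhibition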
# Target sequence (P49798 whole entry, looked up): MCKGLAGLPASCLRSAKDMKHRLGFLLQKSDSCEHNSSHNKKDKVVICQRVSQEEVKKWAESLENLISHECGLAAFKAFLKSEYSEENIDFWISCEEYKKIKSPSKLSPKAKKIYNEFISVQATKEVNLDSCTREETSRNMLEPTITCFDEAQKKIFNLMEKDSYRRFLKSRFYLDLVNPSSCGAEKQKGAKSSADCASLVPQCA
# MrgX1 agonist = human MrgX1 receptor agonism, primary screen. Q96LB2. MrgX1-HEK293 cells, Fluo-4 calcium fluorescence, agonist mode; hits give high values. B-score at 10 µM. 310,000 compounds, 0.44% hits;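 active = calcium response B-score plate-corrected fluorescence ratio at least 3 library SD, with starting fluorescence B-score inside 5 SD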
#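 Material: HEK293 cells stably expressing human MrgX1 receptor | Quantity: 15,000 cells per well | Times: Cells plated overnight, dye loaded 0.5 h 37 °C, 0.5 h room temperature | Measured by: Kinetic Fluo-4 NW fluorescence of intracellular calcium | Control set: Positive and negative controls per plate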
# RGS4 pot = potentiators or activators of RGS4. HEK293 M3R/inducible RGS4, carbachol calcium flux Fluo4; hits give low values. B-score at 10 µM. 310,000 compounds, 0.92% hits. AID 463111;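 active = B-score of the integrated calcium signal more than 4 SD below the library mean, with starting fluorescence not abnormally high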;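 also: negative B-score means reduced calcium response which marks RGS4 activation or potentiation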
#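 Test system: HEK293 cells with stable M3R and inducible RGS4; also added: carbachol at ECmax as muscarinic agonist stimulus; schedule: dye loading 30 min 37 °C, buffer rest 30 min RT; technique: kinetic calcium fluorescence imaging with Fluo4-AM dye, 2 µM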
# MrgX1 allo act = human MrgX1 positive allosteric modulation, primary screen; Q96LB2; MrgX1-HEK293, Fluo-4 calcium flux, FDSS; hits give high values; 310,000 compounds, 0.63% hits; B-score at 10 µM;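 active = plate-corrected calcium response at least 3 library SD above typical, normal starting fluorescence, not activating the receptor alone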;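 also: compound read alongside a low EC10 to EC30 dose of BAM8-22 agonist; peak minus trough fluorescence over baseline measured at the second addition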
# RGS4 block valid = RGS4 inhibitor validation; shares compounds with RGS4 inh; HEK293 M3R/RGS4, carbachol calcium Fluo-4 fluorescence; carbachol added at its EC20; 0 = buffer wells, 100 = carbachol control; calcium response, % at 10 µM; 1,700 compounds, 65% hits;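 active = duplicate-averaged calcium response above the buffer-only control mean plus 5 SD of those controls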;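 also: integrated fluorescence ratio F max minus min over baseline F0; higher response in RGS4-induced cells means RGS4 inhibition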
# RGS4 uninduced = counter-screen for RGS4 inhibitors: effect in non-induced cells | AID 493000 | activity (percent), % at 10 µM | 1,900 compounds, 20% hits | HEK293 M3R non-induced, carbachol calcium Fluo-4; submaximal (EC20) carbachol stimulus; buffer wells 0%, carbachol control wells 100% | shares compounds with RGS4 inh; call rule not given here;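 also: RGS4 induction absent so cells express M3R without RGS4; higher means more calcium signal and flags a non-specific hit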
# RGS4 inh ctr2 = signal in non-induced cells without carbachol, RGS4 inhibitor counter-screen | shares compounds with RGS4 inh | HEK293 M3R/RGS4 non-induced, Fluo-4 calcium, no carbachol; normalised: buffer wells 0%, carbachol wells 100% | calcium response (agonist-mode artifact), % at 10 µM | 1,900 compounds, 22% hits | AID 493001;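 active = duplicate-averaged calcium rise in uninduced cells above buffer wells' mean plus 5 SD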
# The depositor's hits bear a star; i = inactive; · = not tested or not shown.
SMILES,MrgX1 antag,RGS4 inh,MrgX1 agonist,RGS4 pot,MrgX1 allo act,RGS4 block valid,RGS4 uninduced,RGS4 inh ctr2
O=C(CCS(=O)(=O)c1ccccc1)NC1CCCCC1,i,i,i,i,i,·,·,·
FC(F)(F)c1cccc(-c2nn[nH]n2)c1,i,4.8*,i,i,i,i,i,i
COc1ccc(NS(=O)(=O)c2ccc3nc(COc4cccc5ccccc45)[nH]c3c2)cc1,i,8.5*,i,i,i,7.0%*,i,i
O=C1NN(c2ccc(F)c(Cl)c2)C(=O)/C1=C\c1cccc(OC(=O)c2cccs2)c1,i,18*,27*,i,i,58%*,i,14%*
CCN(CC)CCOc1c(Br)ccc2c1sc1nc3n(c(=O)c12)CCC3,i,i,i,i,i,·,·,·
CCOc1ccc(N2C(=O)CN(O)C=C3N=c4ccccc4=C32)cc1,i,i,i,i,i,·,·,·
Cn1c(-c2cccc([N+](=O)[O-])c2)cnc1NCc1cccc([N+](=O)[O-])c1,i,i,i,i,i,·,·,·
CCOc1ccc(NC(=O)C/C(C)=N/NC(=O)COc2ccc(Br)cc2C)cc1,i,i,i,i,i,·,·,·
Brc1ccc(C2Nc3cccc4cccc(c34)N2)o1,i,5.2*,i,i,i,i,i,i
CCCn1c(SC(C)C(=O)NCC2CCCO2)nc2sc3c(c2c1=O)CCC3 (stereo unspecified),i,i,i,i,i,·,·,·
CCCOCc1ccc(O)c2ncccc12,i,i,i,i,i,·,·,·
COc1ccc(C(=O)NCc2nnc(SCC(=O)c3ccccc3)n2C)cc1OC,i,i,i,i,i,·,·,·
Nc1nonc1C(=O)NCCNC(=O)c1ccc(Cl)c(Cl)c1,i,i,i,i,i,·,·,·
COc1cccc(-c2c(C(=O)N/N=C/c3ccc(C)s3)nnn2-c2nonc2N)c1,i,i,i,i,i,·,·,·
CC(C)CC(=O)Nc1cccc(C(C)O)c1 (stereo unspecified),i,i,i,i,i,·,·,·
Nc1cc(C(=O)OCC(=O)NCCNC(=O)COC(=O)c2ccc(Cl)c(N)c2)ccc1Cl,i,i,i,i,i,·,·,·
COc1ccc(C(=O)N2CCCC2)cc1S(=O)(=O)N1CCOCC1,i,i,i,i,i,·,·,·
COc1ccc(OC)c(-c2nc3ccccc3nc2-c2ccccc2)c1,i,i,i,i,i,i,i,i
CCOc1cccc(-c2c(C(=O)N/N=C/c3ccc(C)s3)nnn2-c2nonc2N)c1,i,i,i,i,i,·,i,i
O=S(=O)(/N=C(/Sc1ccccc1)c1ccccc1)c1ccccc1,i,13*,i,i,i,16%*,i,22%*
N#Cc1ccccc1Cn1cc(/C=C/[N+](=O)[O-])c2ccccc21,i,36*,i,i,i,186%*,i,52%*
COc1ccc(N2CCN(c3ncnc4scc(-c5ccc(F)cc5)c34)CC2)cc1,i,i,i,i,i,·,·,·
CCC(=O)Nc1ccc(C=C(C(C)=O)C(C)=O)cc1,i,5*,i,i,i,56%*,29%*,16%*
Cc1cccc(N=Nc2c(N)n[nH]c2-c2ccc(Cl)cc2)c1,i,i,i,i,i,·,·,·
COC(=O)Nc1ccc(=O)n(Cc2c(Cl)cccc2Cl)c1,i,i,i,i,i,·,i,i
SMILES,MrgX1 antag,RGS4 inh,MrgX1 agonist,RGS4 pot,MrgX1 allo act,RGS4 block valid,RGS4 uninduced,RGS4 inh ctr2
CC(=O)Nc1ccc(S(=O)(=O)/N=C2/NC(=O)/C(=C\c3ccco3)S2)cc1,i,i,i,i,i,·,·,·
CCCOc1ccc(N2C(=O)CC(S/C(N)=N/N=C(\C)c3cccs3)C2=O)cc1 (stereo unspecified),i,i,i,i,i,·,i,i
CCc1nnc(NC(=O)c2cc(-c3ccncc3)nc3ccccc23)s1,i,4.9*,i,i,i,18%*,i,i
Cc1ccc(C)c(N(Cc2cc3ccc(C)cc3[nH]c2=O)C(=O)c2ccco2)c1,i,i,i,i,i,i,i,i
Cc1ccc(/C=N/NC(=O)CSc2nc3ccccc3c(=O)n2-c2ccccc2C)s1,i,i,i,i,i,·,·,·
O=C1NN(c2ccccc2)C(=O)/C1=C\c1cccc(OC(=O)c2cccs2)c1,i,20*,27*,i,i,70%*,i,i
O=C(O)CNC(=O)c1ccc(NC(=O)/C(=C/c2ccccc2)NC(=O)c2ccccc2)cc1,i,i,i,i,i,·,·,·
Cn1c(CCNC(=O)c2ccco2)nc2cc(NC(=O)c3ccco3)ccc21,i,i,i,i,i,i,i,i
Cn1c(CCNC(=O)c2ccccc2)nc2cc(NC(=O)c3ccco3)ccc21,i,i,i,i,i,i,i,i
CC(Oc1ccc(Cl)cc1Cl)C(=O)Nc1ccc(N2CCN(C)CC2)cc1 (stereo unspecified),i,i,i,i,i,·,·,·
CCOC(=O)[C@@H]1[C@H]2COc3ccccc3[C@@H]2N2C(=O)N(c3cccc(Cl)c3)C(=O)[C@@]12C,i,i,i,i,i,i,i,i
COc1ccc(OC)c(CCNC(=O)c2ccc(NC3=NC4CS(=O)(=O)CC4S3)cc2)c1 (stereo unspecified),i,i,i,i,i,·,·,·
Cc1ccc(-n2c(SCC(N)=O)nnc2-c2ccccn2)cc1,i,i,i,i,i,·,·,·
CC(c1nnc(SCC(=O)Nc2cccnc2Cl)n1Cc1ccccc1)N(C)C (stereo unspecified),i,i,i,i,i,·,·,·
COc1cc(/C=C2/C(=O)NN(c3cccc(C)c3)C2=O)ccc1OC(=O)c1ccco1,i,6.8*,i,i,i,16%*,31%*,i
